Screens deposited in PubChem BioAssay by several laboratories.
TLR9-MyD88 block – TLR9-MyD88 interaction inhibition. 0.21% of 340,000 active. CHO BLA complementation TLR9-MyD88, CCF4 FRET ratio. inhibition, % at 4.98 µM. AID 504734. Q9NR96+Q99836;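 active = inhibition above the mean over all tested compounds plus 3 SD, cut at about 21% in these data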;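 note: 0% = DMSO only wells and 100% = clavulanate BLA inhibitor control wells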
Target sequence (Q99836 whole entry, looked up): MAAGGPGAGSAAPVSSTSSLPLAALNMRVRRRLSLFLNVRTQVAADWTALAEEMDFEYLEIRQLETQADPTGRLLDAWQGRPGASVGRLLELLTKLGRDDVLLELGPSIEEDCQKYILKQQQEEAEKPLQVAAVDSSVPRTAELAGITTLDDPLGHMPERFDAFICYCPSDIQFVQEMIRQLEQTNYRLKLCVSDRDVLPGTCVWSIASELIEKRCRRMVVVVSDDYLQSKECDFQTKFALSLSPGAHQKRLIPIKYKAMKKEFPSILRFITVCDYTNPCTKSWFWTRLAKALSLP
Target sequence (Q9NR96 whole entry, looked up): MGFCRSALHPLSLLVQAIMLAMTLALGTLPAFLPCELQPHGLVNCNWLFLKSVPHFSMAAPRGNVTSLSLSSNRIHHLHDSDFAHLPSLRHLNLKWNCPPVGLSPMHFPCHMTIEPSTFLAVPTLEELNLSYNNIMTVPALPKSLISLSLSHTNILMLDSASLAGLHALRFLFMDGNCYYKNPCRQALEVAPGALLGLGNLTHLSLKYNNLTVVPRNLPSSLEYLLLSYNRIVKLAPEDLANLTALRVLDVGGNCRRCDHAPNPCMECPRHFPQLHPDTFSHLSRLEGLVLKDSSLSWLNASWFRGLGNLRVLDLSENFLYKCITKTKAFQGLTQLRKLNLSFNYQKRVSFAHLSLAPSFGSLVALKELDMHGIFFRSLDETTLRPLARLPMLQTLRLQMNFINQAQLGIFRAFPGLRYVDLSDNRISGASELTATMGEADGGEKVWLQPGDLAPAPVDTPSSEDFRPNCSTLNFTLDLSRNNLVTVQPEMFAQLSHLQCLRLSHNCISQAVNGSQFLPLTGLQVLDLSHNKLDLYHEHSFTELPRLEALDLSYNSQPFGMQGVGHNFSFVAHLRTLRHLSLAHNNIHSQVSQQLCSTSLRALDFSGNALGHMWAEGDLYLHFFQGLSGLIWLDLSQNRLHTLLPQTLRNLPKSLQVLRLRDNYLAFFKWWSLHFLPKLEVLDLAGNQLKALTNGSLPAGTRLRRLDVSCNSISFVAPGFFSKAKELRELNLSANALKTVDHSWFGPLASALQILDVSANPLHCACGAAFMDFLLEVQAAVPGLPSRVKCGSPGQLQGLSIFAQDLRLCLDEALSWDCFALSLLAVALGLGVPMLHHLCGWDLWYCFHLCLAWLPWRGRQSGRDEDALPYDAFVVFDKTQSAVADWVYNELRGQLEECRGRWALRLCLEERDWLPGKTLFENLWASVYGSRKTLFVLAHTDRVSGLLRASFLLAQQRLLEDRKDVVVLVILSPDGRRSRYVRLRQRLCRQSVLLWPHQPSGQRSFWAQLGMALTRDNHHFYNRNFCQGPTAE
TLR4-MyD88 BLA – blocks binding of human TLR4 to MyD88. HeLa CL3-4 TLR4/MyD88 BLA complementation, FRET ratio. inhibition, % at 8.4 µM. O00206+Q99836. 0.18% of 200,000 active. AID 861; in the data active = inhibition above about 25%;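 note: 0% = vehicle and 100% = reference inhibitor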
UPR XBP1 act – adaptive UPR (XBP1) activation. AID 463104. 0.33% of 330,000 active. CHO-XBP1 luciferase reporter, IRE1-XBP1 UPR activation, luminescence; percent of tunicamycin response, DMSO as zero. activation, % at 20 µM;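 active = versus positive control, 20 µM dose yields 30% or more activation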;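 note: 100% = tunicamycin at 10 µg/mL and 0% = DMSO only wells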
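Signal: luciferase luminescence; Assay system: CHO-XBP1 luciferase reporter cells; Amount: one thousand reporter cells per well; Dosing: 20 µM single concentration, DMSO 1%; Benchmarks: high control tunicamycin 10 µg/mL final, low control DMSO vehicle only; Schedule: 6 h compound exposure at 37 °C, 5% CO2; Evaluation: percent activation relative to tunicamycin reference.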
CHOP UPR activ – apoptotic UPR (CHOP) activation | CHO-CHOP luciferase reporter, luminescence; percent of tunicamycin response over DMSO baseline | activation, % at 10 µM | 0.34% of 330,000 active | AID 449763;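 active = at 10 µM dose, activation of 40% or more, normalized to positive control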;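 note: 100% = tunicamycin at 10 µg/mL and 0% = DMSO alone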
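System: CHO CHOP reporter cells. Amount: 500 cells per well. Buffer or medium: F12 medium, 10% FBS. Compound dosing: one dose, 10 µM in 0.5% DMSO. Incubation: 6 h compound exposure at 37 °C after overnight seeding. Technique: Steady-Glo luciferase luminescence. Benchmarks: tunicamycin and DMSO controls.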
NOD2 RIPK2 PPI – NOD2-RIPK2 protein interaction inhibition. O43353. CHO BLA complementation NOD2-RIPK2, CCF4 ratio. inhibition, % at 4.98 µM. 0.38% of 360,000 active; in the data active = inhibition above about 21%;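 note: 0% = vehicle only and 100% = reference blocker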
CHOP inhibitor – CHOP inhibition in unfolded protein response. CHO-K1 CHOP-promoter luciferase, tunicamycin-induced, 15-18 h. inhibition, % at 10 µM. 3.8% of 220,000 active;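 active = compounds that reduced the stress-induced luciferase reporter signal by more than about 70% of percent inhibition, limit read from the data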;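 note: 0% = tunicamycin plus vehicle and 100% = wells without tunicamycin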
NOD2-RIPK2 conf – confirmation of human NOD2-RIPK2 interaction inhibitors; shares compounds with NOD2 RIPK2 PPI; CHO cells, NOD2-RIPK2 BLA complementation, CCF4 FRET; inhibition, % at 4.98 µM; 70% of 1,200 active;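 active = mean inhibition across replicates above a set limit taken from the earlier primary screen, cut at about 21% in these data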;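 note: 0% = DMSO-only wells and the high end = clavulanate BLA-blocked wells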
NOD2 BLA counter – hits BLA reporter in NOD2-RIPK2 inhibitor counterscreen; shares compounds with NOD2 RIPK2 PPI; CHO BLA reporter, CCF4 FRET ratio; inhibition, % at 4.98 µM; 57% of 1,200 active; AID 624371;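 active = mean inhibition above the low-control mean inhibition plus three low-control SD, cut at about 11% in these data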;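 note: 0% = DMSO only wells and 100% = clavulanate high control wells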
An asterisk follows results filed as active; nt = no result shown. Shown is part of a subset that was picked to be rich in hits.

SMILES	TLR9-MyD88 block	TLR4-MyD88 BLA	UPR XBP1 act	CHOP UPR activ	NOD2 RIPK2 PPI	CHOP inhibitor	NOD2-RIPK2 conf	NOD2 BLA counter
CCOC(=O)c1ccc(NC(=O)Nc2ccon2)cc1	10.5	nt	21.8	4.1	22.3*	-6.5	21.2*	-1.6
O=C1COc2ccc(C(=O)CSc3nnnn3-c3ccccc3)cc2N1	0.1	1.5	-0.5	-0.5	3.2	14.5	nt	nt
COc1ccc(CCNC(=O)Nc2ccc(F)cc2F)cc1OC	-5.5	nt	-1.4	0.8	1.1	nt	nt	nt
CSc1ccccc1NC(=O)CSc1nnc(Cc2ccccc2)o1	-2.5	nt	1.2	0.2	-5.0	nt	nt	nt
CCC(=O)Nc1cc(-c2cc3ccccc3oc2=O)ccc1OC	8.2	0.6	-0.6	-0.3	4.8	3.0	nt	nt
CC(=O)Nc1ccc(S(=O)(=O)N2c3ccccc3C(C)=CC2(C)C)cc1	3.8	-5.7	12.4	0.0	23.2*	1.4	22.2*	-4.6
CCCC(=O)N(C1CC(C)C(C#N)(C#N)C1(C#N)C#N)N(C)C (centres undefined)	-0.4	nt	-9.9	-7.2	57.3*	-80.3	91.6*	13.6*
CN1OC[C@@H]2CN(S(=O)(=O)c3ccccc3)[C@H](c3ccccc3Br)C[C@@H]21	nt	nt	nt	nt	32.7*	nt	-4.7	-4.6
COc1ccccc1-c1nnc(NC(=O)c2ccc(S(=O)(=O)N(C)CC3CCCO3)cc2)o1 (centres undefined)	3.8	nt	-5.1	0.2	0.4	nt	nt	nt
O=C(CN1C(=O)c2ccccc2S1(=O)=O)NCCSCc1cccc(Cl)c1	4.1	nt	-2.9	0.0	28.7*	nt	1.6	-0.5
O=c1c(-c2cc3ccccc3[nH]2)nc2ccccc2n1C(CCc1ccccc1)c1nc2ccccc2[nH]1 (centres undefined)	nt	nt	nt	nt	38.4*	nt	36.0*	61.9*
C=CCOc1ccccc1C(=O)/C=C1/C(=O)Nc2ccccc21	17.2	nt	-10.0	151.6*	65.2*	nt	54.6*	-0.1
CC(=O)Nc1cccc(Nc2cc(C)nn2C)c1	nt	nt	nt	nt	-3.8	nt	nt	nt
CN(C)CCCN(C(=O)CCOc1ccccc1)c1nc2ccc(F)cc2s1	17.8	6.9	nt	nt	47.1*	51.8	17.4	0.5
O=C1C(=O)c2cccnc2-c2ncccc21	nt	nt	nt	nt	40.8*	nt	2.9	3.8
O=C(Nc1ccc(Cl)c(Cl)c1)OCCNC(=O)c1cccc(Cl)c1	9.2	9.6	-1.1	-1.2	9.7	62.5	nt	nt
O=Nc1ccc(NOC(=O)c2ccccc2Br)cc1	1.4	-2.5	-4.9	4.5	8.0	4.6	nt	nt
COc1ccc(C(=O)/C=C2/C(=O)Nc3ccccc32)cc1	-1.4	nt	15.9	20.4	33.3*	nt	10.2	-2.5
N=c1c2c(ncn1CCCO)Oc1c(ccc3ccccc13)C2c1ccccc1 (centres undefined)	-0.1	nt	5.9	3.3	10.2	-4.3	nt	nt
CN(C)c1ccc(C=c2c3ccccc3n3c2cc(-c2ccc(Cl)cc2)[n+]3C)cc1	-2.3	nt	nt	nt	24.6*	nt	23.3*	22.7*
N#Cc1ccc(C(C(=O)NC2CCCCC2)n2c(=O)c(-c3cc4ccccc4[nH]3)nc3ccccc32)cc1 (centres undefined)	nt	nt	nt	nt	53.5*	nt	50.2*	71.1*
CCc1ccc(Nc2nnc(SCC(=O)NCCN3C(=O)CSC3=O)s2)cc1	-7.5	2.8	1.7	4.5	-4.4	7.0	nt	nt
CN1CCN(C2CC(=O)N(c3ccc4c(c3)OCCO4)C2=O)CC1 (centres undefined)	-5.9	-4.1	-1.2	-1.1	23.9*	7.3	-1.4	-1.8
O=C(Nc1nc2cc3c(cc2s1)OCO3)c1ccc(N2C(=O)CCC2=O)cc1	1.4	nt	0.3	2.4	22.4*	46.7	32.1*	30.6*
